These results are taken from ChEMBL document CHEMBL4402580, “Structure-Activity Relationship Studies of Tetrahydroquinolone Free Fatty Acid Receptor 3 Modulators” (J Med Chem, 2020).

Data set [1] has as its target T1, Free fatty acid receptor 3 (Homo sapiens) (UniProt O14843).
T1 sequence (whole entry): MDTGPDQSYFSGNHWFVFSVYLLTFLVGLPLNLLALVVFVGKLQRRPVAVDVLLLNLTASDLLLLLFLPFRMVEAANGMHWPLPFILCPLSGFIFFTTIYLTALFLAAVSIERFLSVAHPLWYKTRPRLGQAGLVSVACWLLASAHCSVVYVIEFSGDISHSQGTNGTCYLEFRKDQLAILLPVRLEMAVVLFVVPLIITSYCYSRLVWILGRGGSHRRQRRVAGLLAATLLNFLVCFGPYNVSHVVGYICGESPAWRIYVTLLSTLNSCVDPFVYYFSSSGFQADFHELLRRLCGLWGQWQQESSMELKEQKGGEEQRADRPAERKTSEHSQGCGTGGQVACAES

The target of data set [2] is Free fatty acid receptor 1 (Homo sapiens) (UniProt O14842). Briefly: Agonist activity at human C-terminal eYFP tagged FFA1 receptor stably expressed in HEK293T cells cotransfected with nano-luciferase assessed as recruitment of beta-arrestin2 at 10 uM followed by TUG-770 addition prior to compound treatment by BRET assay. Type of data set: cell-based. (In general: BRET reads energy transfer from a luciferase to a nearby fluorophore.)

The target in data set [3] is T2, Free fatty acid receptor 4 (Homo sapiens) (UniProt Q5NUL3).
T2 sequence (whole entry): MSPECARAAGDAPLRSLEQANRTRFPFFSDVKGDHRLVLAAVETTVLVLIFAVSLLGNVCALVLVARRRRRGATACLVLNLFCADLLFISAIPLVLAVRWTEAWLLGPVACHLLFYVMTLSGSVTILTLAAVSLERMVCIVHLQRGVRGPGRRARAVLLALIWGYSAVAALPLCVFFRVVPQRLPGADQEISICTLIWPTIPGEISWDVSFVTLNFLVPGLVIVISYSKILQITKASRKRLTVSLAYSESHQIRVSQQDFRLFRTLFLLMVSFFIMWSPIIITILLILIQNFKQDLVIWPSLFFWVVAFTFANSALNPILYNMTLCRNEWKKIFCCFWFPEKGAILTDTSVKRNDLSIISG
Nature of the data set: Agonist activity at human C-terminal eYFP tagged FFA4 receptor stably expressed in HEK293T cells cotransfected with nano-luciferase assessed as recruitment of beta-arrestin2 at 10 uM followed by TUG-891 addition prior to compound treatment by BRET assay. It counts as cell-based.

For data set [4], the target named is T3, Free fatty acid receptor 2 (Homo sapiens) (UniProt O15552).
T3 sequence (whole entry): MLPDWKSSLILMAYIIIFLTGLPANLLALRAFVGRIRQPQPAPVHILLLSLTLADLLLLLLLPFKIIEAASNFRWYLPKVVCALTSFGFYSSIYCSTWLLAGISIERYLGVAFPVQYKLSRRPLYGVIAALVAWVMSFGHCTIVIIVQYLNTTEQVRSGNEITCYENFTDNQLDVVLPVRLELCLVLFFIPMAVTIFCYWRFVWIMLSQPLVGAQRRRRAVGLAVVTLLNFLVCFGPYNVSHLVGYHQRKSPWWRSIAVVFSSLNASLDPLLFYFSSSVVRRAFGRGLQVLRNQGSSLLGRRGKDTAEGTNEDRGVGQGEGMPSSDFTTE
Nature of the data set: Agonist activity at human C-terminal eYFP tagged FFA2 receptor stably expressed in Flp-In T-Rex 293 cells assessed as inhibition of forskolin-induced cAMP production at 10 uM after 30 mins by HTR-FRET assay. Type of data set: functional, cell-based.

The target of data set [5] is G-protein coupled receptor 84 (Homo sapiens) (UniProt Q9NQS5). Briefly: Agonist activity at human C-terminal Gia tagged GPR84 receptor stably expressed in Flp-In T-Rex 293 cells assessed as inhibition of forskolin-induced cAMP production at 10 uM after 45 mins by HTR-FRET assay. It counts as functional, cell-based. In general terms: Changes in cAMP serve as a functional read-out for many G protein-coupled receptors.

Data set [6] has as its target Voltage-dependent L-type calcium channel subunit alpha-1C (Homo sapiens, UniProt Q13936). Briefly: Displacement of [3H]-PN200-110 from recombinant full length human L-type calcium channel expressed in HEK293 cells at 10 uM incubated for 120 mins by radiometric scintillation counting method. It counts as cell-based. Particulars: hek293, 2 h. In general terms: In a radioligand displacement assay an active substance lowers the binding of a labelled ligand.

Data set [7] deals with T4, Free fatty acid receptor 3 (Homo sapiens, UniProt O14843).
T4 sequence (O14843 whole entry): T1 sequence (whole entry)
Nature of the data set: (§1) Positive allosteric modulation at human FFA3 receptor stably expressed in Flp-In T-Rex HEK293 cells cotransfected with eYFP assessed as inhibition of forskolin-induced cAMP production measured after 1 hr in presence of 1 uM propionate by fluorescence plate reader assay. Type of data set: functional, cell-based.

For data set [8], the target named is T1, Free fatty acid receptor 3 (Homo sapiens). The source holds these as a separate data set.
The target is the same in data set [9]. Briefly: Negative allosteric modulation at human FFA3 receptor stably expressed in Flp-In T-Rex HEK293 cells cotransfected with eYFP assessed as effect on forskolin-induced cAMP production at 30 uM measured after 1 hr in presence of 3 uM propionate by fluorescence plate reader assay.
For data set [10] the target is unchanged. The data set is described as §1. It counts as functional, cell-based.
The target of data set [11] is T4, Free fatty acid receptor 3. Nature of the data set: Agonist activity at human FFA3 receptor stably expressed in Flp-In T-Rex HEK293 cell membrane assessed as stimulation of [35S]-GTPgammaS binding measured after 1 hr in presence of GDP by liquid scintillation spectrometry.
For data set [12], the target named is T4, Free fatty acid receptor 3.
Data set [13] can be described thus: Chemical stability of compound in DMSO at 25 degree C measured after 7 days by NMR analysis. It counts as physicochemical. Particulars: read-out: Stability.
The nature of data set [14]: Chemical stability of compound in DMSO assessed as compound degradation at 25 degree C measured after 30 days by NMR analysis. Type of data set: physicochemical. To be noted: 720 h.
For data set [15], the target named is T5, Free fatty acid receptor 3 (Mus musculus) (UniProt Q3UFD7).
T5 sequence (whole entry): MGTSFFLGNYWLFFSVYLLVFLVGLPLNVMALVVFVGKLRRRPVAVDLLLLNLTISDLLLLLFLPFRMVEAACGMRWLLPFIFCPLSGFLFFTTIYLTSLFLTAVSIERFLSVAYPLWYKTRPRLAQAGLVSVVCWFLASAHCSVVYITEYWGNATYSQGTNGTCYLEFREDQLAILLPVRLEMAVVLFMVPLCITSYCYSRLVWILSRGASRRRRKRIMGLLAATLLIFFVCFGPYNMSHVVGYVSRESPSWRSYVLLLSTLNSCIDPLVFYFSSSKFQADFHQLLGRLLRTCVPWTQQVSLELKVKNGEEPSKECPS
Briefly: Agonist activity at FFA3 in C57/BL6 mouse DRG neurons assessed as increase in intracellular calcium level at 5 uM by Fura-8/AM staining based inverted fluorescence microscopy. Type of data set: functional, cell-based. In short, it runs like this:
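Mouse colonic-innervating DRGs (T9–L2), wild-type C57/BL6 and FFA3 knockout, digested with papain/L-cysteine then collagenase/dispase, triturated, cultured overnight on matrigel. Cells loaded with Fura 8-AM (3 μM, 20 min, 37 °C), perfused with HEPES buffer pH 7.4, ligand applied 3 min, then ionomycin 5 μM as positive control. Read-out: relative fluorescence by real-time imaging; N = 3 mice per genotype.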

In data set [16] the test system is DRG neuron. Briefly: Effect on intracellular calcium level in FFA3 knock out C57/BL6 mouse DRG neurons at 5 uM by Fura-8/AM staining based inverted fluorescence microscopy. Type of data set: functional, cell-based. In short, it runs like this:
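DRGs from T9–L2 spinal cord of FFA3 knock-out and wild-type C57/BL6 mice; papain/L-cysteine then collagenase/dispase digestion (20 min each, 37 °C), trituration, matrigel coverslips, overnight culture in DMEM/10% FCS. Fura 8-AM (3 μM) loading 20 min, 37 °C; perfusion with HEPES buffer pH 7.4 at room temperature; ligand applied 3 min, then ionomycin 5 μM. Relative fluorescence; N = 3 mice.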

A short description of data set [17]: Chemical stability of compound in DMSO at 4 degree C measured after 7 days by NMR analysis. To be noted: read-out: Stability. It counts as physicochemical.
Data set [18] can be described thus: Chemical stability of compound in DMSO at 4 degree C measured after 30 days by NMR analysis. Type of data set: physicochemical. Particulars: read-out: Stability.

Activity calls are given as the source filed them. The calls are words filed in the database; no cut-off is given here.

Sequence of Voltage-dependent L-type calcium channel subunit alpha-1C (Q13936 whole entry): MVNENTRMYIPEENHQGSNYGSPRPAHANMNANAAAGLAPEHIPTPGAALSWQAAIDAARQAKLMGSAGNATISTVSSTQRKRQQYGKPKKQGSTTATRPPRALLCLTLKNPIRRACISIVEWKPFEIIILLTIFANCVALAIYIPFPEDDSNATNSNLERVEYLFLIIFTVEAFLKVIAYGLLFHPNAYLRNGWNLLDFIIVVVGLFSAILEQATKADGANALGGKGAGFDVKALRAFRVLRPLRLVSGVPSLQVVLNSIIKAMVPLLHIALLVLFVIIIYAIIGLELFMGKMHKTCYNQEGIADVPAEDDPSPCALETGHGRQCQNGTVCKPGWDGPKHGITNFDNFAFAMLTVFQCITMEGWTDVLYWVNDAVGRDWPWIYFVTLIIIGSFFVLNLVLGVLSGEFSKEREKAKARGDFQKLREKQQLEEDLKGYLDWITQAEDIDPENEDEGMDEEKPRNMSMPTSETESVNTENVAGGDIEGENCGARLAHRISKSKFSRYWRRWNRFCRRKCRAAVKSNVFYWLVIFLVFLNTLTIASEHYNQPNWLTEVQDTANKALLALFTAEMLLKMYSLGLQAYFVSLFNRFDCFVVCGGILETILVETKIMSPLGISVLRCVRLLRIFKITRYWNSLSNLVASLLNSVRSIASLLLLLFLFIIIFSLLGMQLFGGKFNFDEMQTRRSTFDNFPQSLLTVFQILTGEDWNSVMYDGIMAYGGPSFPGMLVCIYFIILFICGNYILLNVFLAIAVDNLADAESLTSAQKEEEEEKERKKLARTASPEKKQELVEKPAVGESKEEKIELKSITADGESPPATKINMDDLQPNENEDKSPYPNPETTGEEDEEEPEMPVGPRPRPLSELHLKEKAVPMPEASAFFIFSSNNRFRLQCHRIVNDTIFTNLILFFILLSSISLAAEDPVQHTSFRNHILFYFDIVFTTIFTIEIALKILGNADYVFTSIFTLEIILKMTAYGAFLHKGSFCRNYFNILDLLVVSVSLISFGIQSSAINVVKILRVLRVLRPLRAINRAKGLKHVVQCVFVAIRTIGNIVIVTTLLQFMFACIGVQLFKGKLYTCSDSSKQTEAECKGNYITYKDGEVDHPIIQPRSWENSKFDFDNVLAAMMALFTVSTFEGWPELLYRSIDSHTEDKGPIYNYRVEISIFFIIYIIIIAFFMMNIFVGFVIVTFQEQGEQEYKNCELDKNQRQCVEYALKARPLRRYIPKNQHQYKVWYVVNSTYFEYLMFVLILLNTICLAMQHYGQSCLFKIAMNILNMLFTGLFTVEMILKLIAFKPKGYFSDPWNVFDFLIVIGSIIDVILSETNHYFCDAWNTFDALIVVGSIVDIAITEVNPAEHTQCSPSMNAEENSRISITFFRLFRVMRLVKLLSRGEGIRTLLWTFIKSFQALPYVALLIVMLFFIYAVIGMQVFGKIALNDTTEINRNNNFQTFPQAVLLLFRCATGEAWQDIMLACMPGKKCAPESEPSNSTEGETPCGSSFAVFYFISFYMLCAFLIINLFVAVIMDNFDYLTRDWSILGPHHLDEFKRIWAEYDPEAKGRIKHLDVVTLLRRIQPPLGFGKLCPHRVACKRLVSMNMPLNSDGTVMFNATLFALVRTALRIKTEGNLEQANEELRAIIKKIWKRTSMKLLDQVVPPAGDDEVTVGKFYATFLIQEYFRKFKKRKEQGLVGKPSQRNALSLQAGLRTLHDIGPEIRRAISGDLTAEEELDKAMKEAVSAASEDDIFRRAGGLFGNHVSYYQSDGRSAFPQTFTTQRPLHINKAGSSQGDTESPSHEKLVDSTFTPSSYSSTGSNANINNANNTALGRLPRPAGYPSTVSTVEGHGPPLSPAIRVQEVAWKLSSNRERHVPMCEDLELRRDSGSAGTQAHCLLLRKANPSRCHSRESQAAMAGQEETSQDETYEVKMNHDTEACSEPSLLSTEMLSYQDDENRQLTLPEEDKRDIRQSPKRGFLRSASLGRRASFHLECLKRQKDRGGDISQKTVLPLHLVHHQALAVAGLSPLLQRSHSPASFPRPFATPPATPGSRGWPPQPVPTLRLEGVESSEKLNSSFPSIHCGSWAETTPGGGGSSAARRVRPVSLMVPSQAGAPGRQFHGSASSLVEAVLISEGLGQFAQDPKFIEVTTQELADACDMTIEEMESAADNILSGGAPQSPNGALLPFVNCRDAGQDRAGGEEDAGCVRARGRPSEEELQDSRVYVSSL
Sequence of G-protein coupled receptor 84 (Homo sapiens) (Q9NQS5 whole entry): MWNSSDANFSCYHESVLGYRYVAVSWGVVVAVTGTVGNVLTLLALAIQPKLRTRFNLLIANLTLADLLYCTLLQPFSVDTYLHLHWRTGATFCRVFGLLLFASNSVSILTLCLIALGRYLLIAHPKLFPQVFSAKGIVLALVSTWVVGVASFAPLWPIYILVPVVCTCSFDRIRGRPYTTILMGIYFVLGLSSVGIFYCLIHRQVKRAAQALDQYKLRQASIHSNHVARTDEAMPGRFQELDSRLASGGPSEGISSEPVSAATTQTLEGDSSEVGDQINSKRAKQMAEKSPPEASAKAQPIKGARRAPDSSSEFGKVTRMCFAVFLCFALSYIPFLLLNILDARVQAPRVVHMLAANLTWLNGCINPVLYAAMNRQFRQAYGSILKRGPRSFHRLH
Sequence of Free fatty acid receptor 1 (Homo sapiens) (O14842 whole entry): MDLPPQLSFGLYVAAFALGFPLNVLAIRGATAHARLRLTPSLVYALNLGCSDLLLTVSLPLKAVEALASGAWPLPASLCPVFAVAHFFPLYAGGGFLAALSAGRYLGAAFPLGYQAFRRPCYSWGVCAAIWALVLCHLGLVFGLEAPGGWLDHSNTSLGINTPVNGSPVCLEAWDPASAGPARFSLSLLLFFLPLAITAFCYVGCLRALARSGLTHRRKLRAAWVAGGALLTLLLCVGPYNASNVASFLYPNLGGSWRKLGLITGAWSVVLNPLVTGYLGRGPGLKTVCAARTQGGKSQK

With `CC1=C(C(=O)Nc2cc(Cl)ccc2Cl)C(CN)C2=C(CCCC2=O)N1` (centres undefined), the pEC50 entry in data set [1] is “inactive”.

Take `Cc1ccccc1NC(=O)C1=C(c2ccccc2)NC2=C(C(=O)CCC2)C1c1ccco1` (centres undefined): in data set [1], the pEC50 entry is “inactive”.

On to `CC1=C(C(=O)Nc2cc(Cl)ccc2Cl)C(C2CCCC2)C2=C(CCCC2=O)N1` (centres undefined), for which the result in [2], in data set [3], in data set [4] and in [5] was inactive. Also, the “inhibition (INH)” value in [6] is recorded as “Not Active”.

In general, EC50 refers to the concentration needed to bring the measured effect to its halfway point. As for `CC1=C(C(=O)Nc2ccccc2C)C(c2ccco2)C2=C(CCCC2=O)N1` (centres undefined), the EC50 in data set [7] is 0.537 µM. The result in data set [2], in [3], in data set [4] and in data set [5] was inactive. Besides, in data set [6], the “inhibition (INH)” value is reported as “Not Active”.

With `CC1=C(C(=O)Nc2ccccc2C)C(c2ccccc2Br)C2=C(CCCC2=O)N1` (centres undefined), the pEC50 entry in data set [8] was “inactive”.

Turning to `CC1=C(C(=O)Nc2cc(Cl)ccc2Cl)C(c2ccco2)C2=C(CCCC2=O)N1` (centres undefined), the outcome in data set [2], in data set [3], in data set [4] and in [5] was inactive. Moreover, the “inhibition (INH)” value in [6] is “Not Active”.

Take `CC1=C(C(=O)Nc2cc(Cl)ccc2Cl)C(CNC(=O)OC(C)(C)C)C2=C(CCCC2=O)N1` (centres undefined): in [1], the pEC50 result was “inactive”.

On to `CC1=C(C(=O)Nc2cc(Cl)ccc2Cl)C(CC2CCNCC2)C2=C(CCCC2=O)N1` (centres undefined), for which the pEC50 result in data set [1] was “inactive”.

For the compound `CC1=C(C(=O)Nc2cc(Cl)ccc2Cl)C(CC2CCN(C(=O)OC(C)(C)C)CC2)C2=C(CCCC2=O)N1` (centres undefined), the pEC50 result in [1] was “inactive”. For the same compound, in data set [9], the result was Active.

Take `Cc1ccccc1NC(=O)c1c(C)nc2c(c1-c1ccco1)C(=O)CCC2`: the pEC50 result in data set [10] and in data set [1] was “inactive” each time.

`CC1=C(C(=O)Nc2ccccc2C)C(CC(C)C)C(C(=O)c2ccccc2)=C(C)N1` (centres undefined): the pEC50 result in data set [10] and in data set [1] was “inactive” throughout.

On to `CCN(CC)CCOCC1C(C(=O)Nc2cc(Cl)ccc2Cl)=C(C)NC2=C1C(=O)CCC2` (centres undefined), for which, in data set [1], the pEC50 entry is “inactive”.

As for `CCC(=O)O` [PROPIONIC ACID], the EC50 is 10.7 µM in [11] and 11.7 µM in data set [12].

Turning to `COC(=O)C1=C(C)NC(C)=C(C(=O)Nc2ccccc2C)C1CC(C)C` (centres undefined), in data set [1], the pEC50 entry was “inactive”.

Consider `COC(=O)C1=C(C)NC2=C(C(=O)CCC2)C1CC(C)C` (centres undefined), for which the pEC50 entry in [1] was “inactive”.

With `CC1=C(C(=O)c2ccccc2)C(CC(C)C)C2=C(CCCC2=O)N1` (centres undefined), in [1], the pEC50 result is “inactive”.

As for `CCCC1C(C(=O)Nc2cc(Cl)ccc2Cl)=C(C)NC2=C1C(=O)CCC2` (centres undefined), the outcome in [2], in [3], in data set [4], in data set [5] and in [16] was inactive. Further, the “inhibition (INH)” value in data set [6] is listed as “Not Active”. Further, the remaining at 168 h in data set [13] and in data set [17] was 100% in each case. Moreover, in [14], the Stability result was “Unstable”. In data set [15], the result was Active. The remaining at 720 h in data set [18] came to 100%.
